Experimental data taken from ChEMBL document CHEMBL1143874, “Diazen-1-ium-1,2-diolated and nitrooxyethyl nitric oxide donor ester prodrugs of anti-inflammatory (E)-2-(aryl)-3-(4-methanesulfonylphenyl)acrylic acids: synthesis, cyclooxygenase inhibition, and nitric oxide release studies” (Bioorg Med Chem, 2008).

Columns and labels:
[1] = target: T1, Prostaglandin G/H synthase 1 (Ovis aries, UniProt P05979); experiment: Inhibition of ovine COX1 by enzyme immunoassay
T1 sequence (P05979 whole entry): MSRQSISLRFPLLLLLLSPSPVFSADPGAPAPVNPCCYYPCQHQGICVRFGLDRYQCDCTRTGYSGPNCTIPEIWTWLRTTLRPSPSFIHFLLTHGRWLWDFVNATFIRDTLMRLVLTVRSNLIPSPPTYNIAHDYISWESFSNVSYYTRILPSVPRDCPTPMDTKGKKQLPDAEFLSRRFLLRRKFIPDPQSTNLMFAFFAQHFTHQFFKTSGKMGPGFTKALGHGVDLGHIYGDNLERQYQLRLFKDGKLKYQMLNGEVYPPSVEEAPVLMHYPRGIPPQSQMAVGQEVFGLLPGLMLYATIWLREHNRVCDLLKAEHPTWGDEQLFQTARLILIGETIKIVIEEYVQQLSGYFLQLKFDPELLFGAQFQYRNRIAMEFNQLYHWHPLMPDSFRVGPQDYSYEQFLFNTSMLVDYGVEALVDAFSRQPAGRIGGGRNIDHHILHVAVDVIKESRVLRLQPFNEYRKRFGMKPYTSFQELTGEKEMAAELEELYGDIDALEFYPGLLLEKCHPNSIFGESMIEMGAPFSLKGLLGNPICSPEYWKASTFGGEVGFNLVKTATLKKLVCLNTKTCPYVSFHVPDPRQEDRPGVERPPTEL

[2] = Nitric oxide release in PBS in presence of 5 mM L-cysteine at pH 7.4 in 37 degC after 1.5 hrs; type: functional
How it was run: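 Phosphate buffer pH 7.4 containing 5.0 mM L-cysteine, with test compound at 1.0 · 10^-2 mM, kept at 37 °C for 1.5 h. Nitrite was determined by Griess reaction. % NO released is relative to a theoretical maximum of 1 mol NO/mol for nitrooxyethyl esters. Mean of 3 measurements.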

[3] = Nitric oxide release in PBS at pH 7.4 in 37 degC after 1.5 hrs; type: functional; set-up: concentration or dose not given beside the values
How it was run: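 Test compound at 1.0 · 10^-2 mM in phosphate buffer pH 7.4, incubated 37 °C for 1.5 h. Nitrite was quantified by Griess reaction. % NO released is relative to a theoretical maximum of 2 mol NO/mol for diazeniumdiolates, 1 mol/mol for nitrooxyethyl esters and 3 mol/mol for glycerol trinitrate. Mean of 3 measurements.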

Serum = experiment: Nitric oxide in rat serum at pH 7.4 in 37 degC after 1.5 hrs; type: ADME, cell-free; set-up: concentration or dose not given beside the values; conditions: pH 7.4, 1.5 h
How it was run: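 Test compound at 1.0 · 10^-2 mM in phosphate buffer pH 7.4 with 90 µL rat serum added, incubated 37 °C for 1.5 h. Nitrite measured by Griess reaction. % NO released is relative to a theoretical maximum of 2 mol NO/mol for diazeniumdiolates and 1 mol/mol for nitrooxyethyl esters. Mean of 3 measurements.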

Ovis aries = species: Ovis aries; experiment: Selectivity index, ratio of IC50 for ovine COX1 to IC50 for ovine COX2
How it was run: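 Ovine COX-1 and COX-2 IC50s were measured by enzyme immunoassay kit. Deviation from the mean was <10%. The index is COX-1 IC50/COX-2 IC50.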

| IC50 [1] [nM] | Activity (Serum) [%] | Ratio IC50 (Ovis aries) | SMILES | Activity [2] [%] | Activity [3] [%] |
| --- | --- | --- | --- | --- | --- |
| 31600 |  |  | COc1ccc(/C(=C\c2ccc(S(C)(=O)=O)cc2)C(=O)O)cc1 |  |  |
| 880 |  |  | CS(=O)(=O)c1ccc(/C=C(/C(=O)O)c2ccc(Br)cc2)cc1 |  |  |
| 400 |  |  | CS(=O)(=O)c1ccc(/C=C(/C(=O)O)c2ccc(F)cc2)cc1 |  |  |
|  | 83 |  | CC(=O)OCO/N=[N+](\[O-])N(C)CCOC(=O)/C(=C/c1ccc(S(C)(=O)=O)cc1)c1ccccc1 |  | 4.8 |
|  | 77.6 |  | COc1ccc(/C(=C\c2ccc(S(C)(=O)=O)cc2)C(=O)OCCN(C)/[N+]([O-])=N/OCOC(C)=O)cc1 |  | 3.9 |
|  | 76.2 |  | CC(=O)OCO/N=[N+](\[O-])N(C)CCOC(=O)/C(=C/c1ccc(S(C)(=O)=O)cc1)c1ccc(Br)cc1 |  | 3.5 |
| 1500 |  | 0.5 | CS(=O)(=O)c1ccc(/C=C(/C(=O)O)c2ccccc2)cc1 |  |  |
| 6200 |  |  | CS(=O)(=O)c1ccc(/C=C(/C(=O)OCCO[N+](=O)[O-])c2ccccc2)cc1 | 8.5 | 3 |
|  | 85 |  | CN(CCO)/[N+]([O-])=N/[O-].[Na+] |  | 84.9 |
|  | 82.1 |  | CC(=O)OCO/N=[N+](\[O-])N(C)CCOC(=O)/C(=C/c1ccc(S(C)(=O)=O)cc1)c1ccc(F)cc1 |  | 3.6 |
|  |  |  | O=[N+]([O-])OCC(CO[N+](=O)[O-])O[N+](=O)[O-] | 10.1 | 2.8 |

| SMILES | IC50 [1] [nM] | Activity (Serum) [%] | Ratio IC50 (Ovis aries) | Activity [2] [%] | Activity [3] [%] |
| --- | --- | --- | --- | --- | --- |
| COc1ccc(/C(=C\c2ccc(S(C)(=O)=O)cc2)C(=O)OCCO[N+](=O)[O-])cc1 | 1100 |  |  | 9.2 | 1.4 |
| CS(=O)(=O)c1ccc(/C=C(/C(=O)OCCO[N+](=O)[O-])c2ccc(Br)cc2)cc1 | 370 |  |  | 10.1 | 1 |
| CS(=O)(=O)c1ccc(/C=C(/C(=O)OCCO[N+](=O)[O-])c2ccc(F)cc2)cc1 | 1600 |  |  | 7.6 | 3.3 |
